Results of several laboratories.
Protocols differ between the studies behind these lines.
Target: Dual specificity testis-specific protein kinase 1 (TESK1, Homo sapiens, UniProt Q15569)

`Cc1cc(NC(=O)c2cccc(S(F)(F)(F)(F)F)c2)cc(-n2ccn3nc(-c4cccnc4)cc23)c1` gave a remaining binding of 91.7% (cell-free assay; competition with immobilised ligand; 1 µM).
`COc1ncc2cc3ccccc3nc2c1C#N` gave a remaining binding of 94% (cell-free assay; competition with immobilised ligand; 5 µM).
`O=C(NCCCN1CCOCC1)c1ccc(Nc2nccc(-c3cc4ccccc4s3)n2)cc1` has a remaining binding of 77% (binding; competition with immobilised ligand; 1 µM).
`O=C(Nc1cnc(Oc2ccc(F)cc2)nc1)N1CCc2ncccc2[C@@H]1c1ccc(F)cc1` gave a remaining binding of 91% (cell-free assay; competition with immobilised ligand; 1 µM).
`CC1CCCN1c1nccc(-c2cnn3ncccc23)n1` (centres unmarked) gave a remaining binding of 99% (binding; 1 µM).
With `O=C(N[C@H]1CCCCC/C=C\C2C[C@@]2(C(=O)O)NC(=O)[C@@H]2C[C@@H](Oc3ccncc3)CN2C1=O)OC1CCCC1` (some centres unmarked) the remaining binding was 97% (binding; competition with immobilised ligand; 1 µM).
`C[C@@H](c1ccc(-n2cnc3c(N)ncnc32)cc1)N1CCc2nn(C)c(Cc3ccccc3)c2C1=O` gave a remaining binding of 87% (binding; competition with immobilised ligand; 0.1 µM).
`COc1cnc(Nc2cccc(S(N)(=O)=O)c2)nc1N1CCN(c2ccccc2)CC1` has a remaining binding of 100% (binding; competition with immobilised ligand; 1 µM).
The remaining binding of `O=C(c1ccc(Nc2ncc(Cl)c(-c3cc4ccccc4s3)n2)cc1)N1CCC(N2CCCC2)CC1` is reported as 81% (binding; competition with immobilised ligand; 1 µM).
`CN(C)c1nccc(-c2cnn3ncccc23)n1` has a remaining binding of 100% (binding; 1 µM).
`COc1ccc2c(c1)O[C@@H](c1ccc(OC)c(OC)c1)C[C@H]2NC(=O)C1(c2ccc3c(c2)OC(F)(F)O3)CC1` has a remaining binding of 96% (cell-free assay; competition with immobilised ligand; 1 µM).
For `N[C@@H]1CCN(c2nccc(-c3cnn4ncccc34)n2)C1`, the remaining binding was 100% (binding; 1 µM).
With `O=C(NCC1CCOCC1)c1n[nH]cc1NC(=O)c1c(F)cccc1F` the remaining binding was 100% (binding; competition with immobilised ligand; 1 µM).
The remaining binding of `NS(=O)(=O)c1cc(NC(=O)Cc2ccccc2)ccc1Oc1cccc(Cl)c1` is reported as 100% (cell-free assay; competition with immobilised ligand; 1 µM).
`c1cnn2ncc(-c3ccnc(N4CCC45COC5)n3)c2c1` gave a remaining binding of 99% (binding; 1 µM).
`O=C(c1ccc(Nc2nccc(-c3cc4ccccc4s3)n2)cc1)N1CCC(N2CCCC2)CC1` gave a remaining binding of 97% (binding; competition with immobilised ligand; 1 µM).
For `CN(C)c1ncc(F)c(-c2cnn3ncccc23)n1`, the remaining binding was 100% (binding; 1 µM).
With `CCS(=O)(=O)c1cc2cc(C[C@@](O)(CC(C)(C)c3ccc(F)cc3C(N)=O)C(F)(F)F)[nH]c2cn1` the remaining binding was 77% (cell-free assay; competition with immobilised ligand; 1 µM).
`C[C@@H]1CCN(c2nccc(-c3cnn4ncccc34)n2)C1` gave a remaining binding of 91% (binding; 1 µM).
For `Nc1ncc2c(n1)-c1c([nH]c3ccc(C#CC4CC4)cc13)CCCC2`, the remaining binding was 100% (binding; competition with immobilised ligand; 1 µM).
